# Compounds with a hit are over-represented: about 2.5% of the library has one in this group of screens.
# E-selectin induc – E-selectin induction in HUVECs, primary screen, imaging, HUVEC, immunofluorescence imaging, single point. P16581. normalized: neutral wells 0, TNF-alpha wells 100. activation, % at 7.58 µM. hit rate 0.37% among 260,000;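 active means mean E-selectin-positive cell signal at least 10% of the positive control, reached in at least 60% of replicates, without over 20% cell loss; inconclusive means no rule given, readout overlaps actives, possibly toxicity-flagged; inactive means the rest, including those meeting only one limit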
#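 Test system: HUVEC; input: 3,000 HUVEC/well; measured by: immunofluorescence imaging; read-out: % PE-positive cells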
# SIRT5 inh – SIRT5 desuccinylase inhibitors, primary screen, biochemical, fluorescence imaging, single point, set 5; Purified SirT5, succinyl-peptide AMC, trypsin-coupled fluorescence; inhibition, % at 15 µM; hit rate 1.1% among 330,000; AID 652115, 2013; in the data active means inhibition above about 15%; inconclusive means no clear call, values can overlap the other calls
# PglD DTNB – C. jejuni PglD acetyltransferase inhibitors, primary screen, biochemical, DTNB colorimetric, single point. inhibition, % at 12.5 µM. purified PglD enzyme, DTNB colorimetric CoA detection. UDP-N-acetylbacillosamine N-acetyltransferase PglD (Campylobacter jejuni). hit rate 0.098% among 360,000. AID 602405, 2012; in the data active means inhibition above about 16%, passing the limit was not always enough; inconclusive means no clear call, values can overlap the other calls
# ERAP1 HTS inh – human ERAP1 aminopeptidase inhibitors, primary screen, biochemical, single point, plate reader. inhibition, % at 10.7 µM. hit rate 0.15% among 340,000. recombinant ERAP1, Leu-AMC fluorescence, 60 min;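 active means mean replicate inhibition of at least 30%, or all replicates individually reaching that 30% level; inactive means mean below 30% and not every replicate reaching it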;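 further: 0% = neutral control wells and 100% = L-leucinethiol positive control wells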
# Target sequence (Q9NZ08 whole entry, looked up): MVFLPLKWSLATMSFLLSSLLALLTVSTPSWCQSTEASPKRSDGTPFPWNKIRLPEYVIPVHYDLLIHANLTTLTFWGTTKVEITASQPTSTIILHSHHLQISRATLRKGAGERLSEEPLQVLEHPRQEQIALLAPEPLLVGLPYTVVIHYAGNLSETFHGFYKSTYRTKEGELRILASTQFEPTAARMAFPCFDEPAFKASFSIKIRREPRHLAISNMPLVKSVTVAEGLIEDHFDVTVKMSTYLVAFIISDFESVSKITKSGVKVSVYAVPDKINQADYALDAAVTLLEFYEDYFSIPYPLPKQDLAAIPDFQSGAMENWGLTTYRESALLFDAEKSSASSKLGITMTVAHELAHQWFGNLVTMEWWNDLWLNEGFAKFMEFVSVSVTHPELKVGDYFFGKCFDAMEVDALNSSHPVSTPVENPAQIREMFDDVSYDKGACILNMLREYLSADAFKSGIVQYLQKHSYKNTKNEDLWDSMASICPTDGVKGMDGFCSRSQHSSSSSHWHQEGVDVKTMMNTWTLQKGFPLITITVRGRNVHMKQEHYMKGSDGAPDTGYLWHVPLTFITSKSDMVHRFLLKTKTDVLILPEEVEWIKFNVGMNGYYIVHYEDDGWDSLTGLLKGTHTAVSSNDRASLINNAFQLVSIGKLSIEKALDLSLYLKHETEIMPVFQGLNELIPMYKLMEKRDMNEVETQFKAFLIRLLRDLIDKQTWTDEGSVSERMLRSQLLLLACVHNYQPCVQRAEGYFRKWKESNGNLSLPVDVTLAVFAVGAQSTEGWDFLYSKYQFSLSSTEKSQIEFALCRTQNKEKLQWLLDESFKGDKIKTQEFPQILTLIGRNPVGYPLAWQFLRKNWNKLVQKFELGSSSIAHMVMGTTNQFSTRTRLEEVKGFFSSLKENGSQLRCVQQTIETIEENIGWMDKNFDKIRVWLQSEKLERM
# DENV2 CPE rescue – inhibitors of DENV2 cytopathic effect, primary screen, cell-based, plate reader, single concentration; CPE inhibition, % at 9.99 µM; DENV2-infected cells, cytopathic effect rescue; hit rate 1.7% among 350,000; in the data active means CPE inhibition above about 20%, passing the limit was not always enough; inconclusive means no clear call, values can overlap the other calls; tested in BHK-21 cells;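 further: 0% = median of neutral control wells and 100% = median of positive control wells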
# * = called active by the depositor; ? = inconclusive; / = no result shown; ! = not active in a repeat.
SMILES,E-selectin induc,SIRT5 inh,PglD DTNB,ERAP1 HTS inh,DENV2 CPE rescue
COc1cc(NC(=O)COC(=O)CO/N=C(\C)c2ccc3c(c2)OCO3)cc(OC)c1,-3,-5,5,6,-3
CCc1cc(Cn2nc(-c3ccccc3)cc2C(=O)NCC2CC2)on1,0,/,3,/,48*
COCCNC(=O)C[C@@H]1C[C@H]2c3cc(NC(=O)Nc4ccc(OC)cc4)ccc3O[C@H]2[C@H](CO)O1,0,1,3,0,23*
CC(=O)N1CCN(C(=O)COC(=O)/C=C/c2ccc(C(F)(F)F)cc2)CC1,/,0,7,1,-8
COc1cccc(/C=C(\C#N)c2nc3ccccc3[nH]2)c1OCC(=O)O,/,102*,-8,-4,1
C[C@@H]1CN([C@H](C)CO)C(=O)c2cc(NC(=O)Nc3ccc(C(F)(F)F)cc3)ccc2O[C@H]1CN(C)Cc1ccc(C(=O)Nc2ccccc2N)cc1,16,8,/,1,22*
Cn1nc(CC(=O)Nc2ncc(Br)s2)c2ccccc2c1=O,/,/,3,/,/
C[C@@H]1CN([C@H](C)CO)C(=O)Cc2cc(NS(=O)(=O)c3ccc(Cl)cc3)ccc2O[C@@H]1CN(C)Cc1ccc(Cl)c(Cl)c1,-1,16*,0,-1,-1
CCS(=O)(=O)Nc1ccc2c(c1)C(=O)N(C)C[C@H](OC)[C@@H](C)CN(C(=O)COC)[C@H](C)CO2,0,0,-2,1,82*
COc1ccc(NC(=O)N[C@H]2CC[C@H](CC(=O)NC3CCC3)O[C@@H]2CO)cc1,0,2,2,0,9
CCOC(=O)C1=CCN(S(=O)(=O)c2ccccc2Br)C1c1ccc(Cl)c(Cl)c1 (stereo unspecified),0,25*,4,2,11
CN1c2ccc(-c3ccccc3F)cc2[C@H]2[C@H](CCN2S(=O)(=O)c2ccccc2)[C@@H]1CO,1,9,-3,-1,21*
CC(=O)N(C)C[C@@H]1Oc2cc(-c3ccncc3)ccc2S(=O)(=O)N([C@H](C)CO)C[C@@H]1C,1,0,-2,3,29*
COc1cccc(NC(=O)N(C)C[C@@H]2Oc3cc(/C=C/c4ccccc4)ccc3S(=O)(=O)N([C@H](C)CO)C[C@@H]2C)c1,0,2,1,0,-1
C[C@@H]1CCCCO[C@@H](CN(C)S(C)(=O)=O)[C@H](C)CN([C@@H](C)CO)C(=O)c2cc(NC(=O)Nc3ccc(C(F)(F)F)cc3)ccc2O1,0,2,0,-3,57*
COc1ccccc1/C=C/C1=NC(=C\C=C/c2ccccc2)/C(=O)O1,/,21*,/,5,/
Cc1ccc(-c2ccc(C3[C@@H]4CN(S(=O)(=O)c5cccc(C)c5)C[C@H]3N4)cc2)cc1 (stereo partly specified),/,28*,/,/,3
CCN(C[C@H]1N[C@@](Cc2ccccc2)(C(=O)OC)[C@H]2C(=O)N(Cc3ccccc3)C(=O)[C@@H]12)C(=O)NC(C)C,0,1,-3,-1,8
CCCCN(C(=O)c1ccc(S(=O)(=O)N2CCCC2)cc1)C1CCS(=O)(=O)C1 (stereo unspecified),/,-9,0,5,6
CCOC(=O)C[C@@H]1OC2CCCCC2N1S(=O)(=O)c1ccc(C)cc1 (stereo partly specified),-4,3,/,/,-3
CC=Cc1ccc2n(c1=O)C[C@@H]1[C@@H](CO)[C@H](C(=O)NCCC)[C@H]2N1CC1CC1 (mixture of isomers),0,4,0,-1,-2
O=C(CCN1CCCCC1)NCC[C@H]1CC[C@H](NC(=O)C2CCC2)[C@H](CO)O1,1,3,3,-2,-8
COc1cc(C(=S)N2CCOCC2)ccc1OC(=O)c1ccccc1,0,-1,0,-1,3
C[C@@H]1CN([C@@H](C)CO)C(=O)c2cc(NC(=O)Nc3ccc(F)cc3)ccc2O[C@H]1CN(C)Cc1ccncc1,4,2,1,3,-1
Cn1cc(-c2csc(C(O)c3ccccc3)n2)cn1 (stereo unspecified),0,/,-11,2,-2
SMILES,E-selectin induc,SIRT5 inh,PglD DTNB,ERAP1 HTS inh,DENV2 CPE rescue
C[C@H](CO)N1C[C@H](C)[C@@H](CN(C)CC2CCCCC2)Oc2ccc(NC(=O)Nc3ccc(F)cc3)cc2C1=O,0,6,6,-2,27*
CCc1cnc(N2[C@@H](C#N)[C@@H](c3ccccc3)[C@@H]2CO)s1,1,1,0,0,49*
COc1ccc2nc3n(c(=O)c2c1)-c1ccccc1C(=O)NC3Cc1ccccc1 (stereo unspecified),0,/,/,-2,89*
CCOC(=O)c1c(C)[nH]c(C)c1S(=O)(=O)N(C)CC(=O)Nc1cccc(C)c1,/,7,-1,2,2
Cn1c(=O)c2cc(S(=O)(=O)NC(C(=O)Nc3cccnc3)c3ccccc3)ccc2n(C)c1=O (stereo unspecified),0,/,/,2,-8
CN1c2ccsc2C(O)=C(C(=O)Nc2ccccc2)S1(=O)=O,/,/,-2,/,/
O=C1CN(S(=O)(=O)Cc2ccccc2)C[C@@H]2[C@@H](c3ccc(C#Cc4ccc(F)cc4)cc3)[C@H](CO)N12,-1,9,/,-3,-5
CSC1=NSC2=NC(=O)/C(=C/c3coc4ccccc4c3=O)C(=N)N12,-1,2,/,1,-7
C[C@H](CO)N1C[C@H](C)[C@@H](CN(C)C(=O)NC2CCCCC2)Oc2ccc(NC(=O)CCC(F)(F)F)cc2CC1=O,0,-2,-5,1,32*
COc1ccc(NC(=O)N(C)C[C@@H]2Oc3ccc(NS(=O)(=O)c4cn(C)cn4)cc3CC(=O)N([C@H](C)CO)C[C@@H]2C)cc1,-3,3,1,4,77*
C[C@@H]1CN([C@@H](C)CO)C(=O)c2cccc(NC(=O)C3CC3)c2O[C@@H]1CN(C)CC1CC1,-3,-6,6,1,-2
O=C(Cc1ccccn1)N[C@@H]1CC[C@H](CCn2cc(-c3cccnc3)nn2)O[C@H]1CO,0,2,-2,-5,0
O=C(CN1C(=O)C(=O)N(Cc2ccccc2)C1=O)Nc1cc(Cl)cc(Cl)c1,1,-7,/,/,/
COc1ccc(CNC(=O)c2cccnc2Sc2ccc(C)c(C)c2)cc1,/,/,-4,/,/
CCC(C)C(=O)Nc1nc2ccc(S(C)(=O)=O)cc2s1 (stereo unspecified),/,-3,/,-10,3
CN(C(=O)NC1CC(=O)N(c2ccc3c(c2)OCCO3)C1)c1ccccc1 (stereo unspecified),0,0,-11,-2,-5
C[C@@H]1CN([C@@H](C)CO)C(=O)c2cccc(NC(=O)Nc3ccc(F)cc3)c2O[C@@H]1CN(C)Cc1ccncc1,65*,1,-5,0,9
COc1cccc(N2CC(C(=O)Nc3ccc(F)cc3)CC2=O)c1 (stereo unspecified),0,0,-6,-1,27*
C[C@@H]1CN([C@@H](C)CO)S(=O)(=O)c2ccc(C#Cc3ccc(F)cc3)cc2O[C@@H]1CN(C)S(=O)(=O)c1ccc(F)cc1,0,26*,-3,1,2
Nc1nccnc1C(=O)OCC(=O)c1ccc[nH]1,/,-9,3,-8,33*
